Values after ≈ are worked out from the molar mass of the structure shown.
Key:
L1210 [1] = assay: Tested for cytotoxicity in the multiple tumor disk diffusion soft agar assay at the dose of 15 ug/disk against leukemia L1210; range is 500-580; format: functional, Mus musculus
Procedure, shortened: (§1)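 Soft agar disk diffusion: bottom layer 0.8% noble agar, top layer 0.47% noble agar, both in 1:1 CMRL-Fischer medium with 11% horse serum. Top layer seeded with 5×10^3 L1210 cells or 10^6 solid tumor cells (C38, PO3). Drug applied on a dried 6-mm filter-paper disk. Incubation 7-11 days. Inhibition zone measured by inverted microscope, in units (1 unit = 30 μm).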

[2] = Tested for cytotoxicity in the multiple tumor disk diffusion soft agar assay at the dose of 15 ug/disk against solid tumor C38; U = 32 uM; format: functional, Mus musculus; procedure, shortened: as §1
P388 [3] = assay: In vivo T/C (survival time treated/survival time control x 100) was determined against P388 leukemia cells at 10 mg/Kg; format: functional, Mus musculus
Procedure, shortened: (§2)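 B6D2 F1 mice, at least five per group, were inoculated ip on day 0 with 10^6 viable P388 cells (25 mL/kg). Compounds were dissolved in distilled water and given ip (25 mL/kg) daily on days 1–4. Mortality was checked daily, with necropsy of dead animals. T/C×100 was median survival, treated versus control. Survivors beyond 50 days counted as cured and were excluded from the median.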

L1210 [4] = assay: Cytotoxicity in the multiple tumor disk diffusion soft agar assay at the dose of 15 ug/disk against leukemia L1210; format: functional, Mus musculus; procedure, shortened: as §1
[5] = Tested for cytotoxicity in the multiple tumor disk diffusion soft agar assay at the dose of 15 ug/disk against solid tumor PO3; U = […]; format: functional, Mus musculus; procedure, shortened: as §1
P388 [6] = assay: In vitro cytotoxicity was determined against P388 leukemia cells; format: functional; conditions: Mus musculus, read-out: ID50 (the source's name)
Procedure, shortened: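 P388 cells in exponential growth, RPMI 1640 with 2 mM glutamine, 10 μM 2-mercaptoethanol and 10% FCS, 5% CO2, 37 °C. Cells at 10^5 cells/mL. Drugs in distilled water added on day 0. Cells counted by Coulter counter after 96 h. ID50 (μg/mL, 50% inhibition of proliferation) estimated by regression of concentration/response data.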

P388 [7] = assay: In vivo T/C (survival time treated/survival time control x 100) was determined against P388 leukemia cells at 40 mg/Kg; format: functional, Mus musculus; procedure, shortened: as §2
L1210 [8] = assay: Tested for cytotoxicity in the multiple tumor disk diffusion soft agar assay at the dose of 15 ug/disk against leukemia L1210; range is 290-350; format: functional, Mus musculus; procedure, shortened: as §1
L1210 [9] = assay: Tested for cytotoxicity in the multiple tumor disk diffusion soft agar assay at the dose of 15 ug/disk against leukemia L1210; U = 32 uM; format: functional, Mus musculus; procedure, shortened: as §1
[10] = Cytotoxicity in the multiple tumor disk diffusion soft agar assay at the dose of 15 ug/disk against solid tumor C38.; format: functional, Mus musculus; procedure, shortened: as §1
[11] = Cytotoxicity in the multiple tumor disk diffusion soft agar assay at the dose of 15 ug/disk against solid tumor PO3; format: functional, Mus musculus; procedure, shortened: as §1
L1210 [12] = assay: Tested for cytotoxicity in the multiple tumor disk diffusion soft agar assay at the dose of 15 ug/disk against leukemia L1210; range is 450-500; format: functional, Mus musculus; procedure, shortened: as §1
[13] = Tested for cytotoxicity in the multiple tumor disk diffusion soft agar assay at the dose of 15 ug/disk against solid tumor PO3; range is 430-480; format: functional, Mus musculus
L1210 [14] = assay: Tested for cytotoxicity in the multiple tumor disk diffusion soft agar assay at the dose of 15 ug/disk against leukemia L1210; format: functional, Mus musculus; procedure, shortened: as §1
L1210 [15] = assay: Tested for cytotoxicity in the multiple tumor disk diffusion soft agar assay at the dose of 15 ug/disk against leukemia L1210; range is 420-525; format: functional, Mus musculus; procedure, shortened: as §1
Mus musculus [16] = assay: Tested for the change in body weight between day1 and 7 for murine solid tumor model MA 16/C early stage that is subcutaneously implanted by the intravenous treatment at the dose of 5 mg/kg in 1-4 schedule; format: functional
Procedure, shortened: (§3)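 Mice given sc 1 mm³ tumor fragment: C26 in CD2F1 mice, MA 16/C in C3H mice (tumors passaged in strain of origin), 10 per group. Drug given iv days 1–4 at 10 mL/kg. Animals weighed daily and watched for toxicity. Body-weight change taken from day 1 to day 7. Killed day 14 (C26) or 15 (MA 16/C).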

[17] = Tested for the change in body weight between day1 and 7 for murine solid tumor model B16 early stage that is subcutaneously implanted by the intravenous treatment at the dose of 5 mg/kg in 1-4 schedule; format: functional, Mus musculus
Procedure, shortened: (§4)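 sc implant of 1 mm³ tumor fragment. MA 16/C in C3H mice, B16 in C57BL/6 mice, C26 in CD2F1 mice; 10 per group. iv dosing on days 1-4 at 10 mL/kg. Mice weighed daily. Killed day 14 (C26) or day 15 (MA 16/C, B16) and tumors weighed. T/C×100 from median tumor weight, treated vs control. Body weight change taken from day 1 to 7.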

Mus musculus [18] = assay: Tested for the change in body weight between day1 and 7 for murine solid tumor model C26 early stage that is subcutaneously implanted by the intravenous treatment at the dose of 10 mg/kg in 1-4 schedule; format: functional; procedure, shortened: as §4
Mus musculus [19] = assay: Tested for medium tumor weight of treated /control animals x 100 (% T/C) for murine solid tumor model MA 16/C early stage that is subcutaneously implanted by the intravenous treatment at the dose of 5 mg/kg in 1-4 schedule; format: functional; procedure, shortened: as §4
[20] = Tested for medium tumor weight of treated /control animals x 100 (% T/C) for murine solid tumor model B16 early stage that is subcutaneously implanted by the intravenous treatment at the dose of 5 mg/kg in 1-4 schedule; format: functional, Mus musculus; procedure, shortened: as §4
Mus musculus [21] = assay: Tested for medium tumor weight of treated /control animals x 100 (% T/C) for murine solid tumor model C26 early stage that is subcutaneously implanted by the intravenous treatment at the dose of 10 mg/kg in 1-4 schedule; format: functional; procedure, shortened: as §4
Mus musculus [22] = assay: Tested for mean number of metastases in treated/control animals x 100 (% T/C) for murine solid tumor model 3LL early stage that is intramuscularly implanted by the intravenous treatment at the dose of 2.5 mg/kg in 1-4 schedule
Mus musculus [23] = assay: Tested for medium tumor weight of treated /control animals x 100 (% T/C) for murine solid tumor model 3LL advanced stage that is subcutaneously implanted by the intravenous treatment at the dose of 2.5 mg/kg in 1-4 schedule; format: functional
Mus musculus [24] = assay: Tested for the change in body weight between day1 and 7 for murine solid tumor model MA 16/C early stage that is subcutaneously implanted by the intravenous treatment at the dose of 2.5 mg/kg in 1-4 schedule; format: functional; procedure, shortened: as §3
Mus musculus [25] = assay: Tested for the change in body weight between day1 and 7 for murine solid tumor model B16 early stage that is subcutaneously implanted by the intravenous treatment at the dose of 1.25 mg/kg in 1-4 schedule; format: functional; procedure, shortened: as §4
Mus musculus [26] = assay: In vivo total number of survivors was determined against L1210 Leukemia cells out of 8 mouse at 50 day; format: functional, Leukemia cell
Procedure, shortened: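 B6D2 F1 mice, at least five per group, were inoculated ip on day 0 with 10^5 viable L1210 cells (25 mL/kg). Compounds were dissolved in distilled water and given ip (25 mL/kg) on days 1–4. Deaths were checked daily, with necropsy to separate tumor from toxic death. T/C×100 was median survival of treated over controls. Mice surviving over 50 days counted as cured and were excluded from the median.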

Mus musculus [27] = assay: Tested for medium tumor weight of treated /control animals x 100 (% T/C) for murine solid tumor model C26 early stage that is subcutaneously implanted by the intravenous treatment at the dose of 2.5 mg/kg in 1-4 schedule; format: functional; procedure, shortened: as §4
Mus musculus [28] = assay: Tested for the change in body weight between day1 and 7 for murine solid tumor model C26 early stage that is subcutaneously implanted by the intravenous treatment at the dose of 2.5 mg/kg in 1-4 schedule; format: functional; procedure, shortened: as §3
Mus musculus [29] = assay: Tested for the change in body weight between day1 and 14 for murine solid tumor model 3LL advanced stage that is intramuscularly implanted by the intravenous treatment at the dose of 2.5 mg/kg in 7-10 schedule
Mus musculus [30] = assay: Tested for the change in body weight between day1 and 7 for murine solid tumor model 3LL early stage that is intramuscularly implanted by the intravenous treatment at the dose of 2.5 mg/kg in 1-4 schedule
Mus musculus [31] = assay: Tested for medium tumor weight of treated /control animals x 100 (% T/C) for murine solid tumor model MA 16/C early stage that is subcutaneously implanted by the intravenous treatment at the dose of 2.5 mg/kg in 1-4 schedule; format: functional; procedure, shortened: as §4
Mus musculus [32] = assay: Tested for medium tumor weight of treated /control animals x 100 (% T/C) for murine solid tumor model B16 early stage that is subcutaneously implanted by the intravenous treatment at the dose of 1.25 mg/kg in 1-4 schedule; format: functional; procedure, shortened: as §4

Cc1cnc(NCCCN(C)C)c2c3ccc4ccccc4c3n(C)c12
Cytotoxicity (L1210 [1]): 500 U
Cytotoxicity [2]: 480 U
T/C x100 (P388 [3]): 119
Cytotoxicity (L1210 [4]): 450 U
Cytotoxicity [5]: 325 U
IC50 (P388 [6]): 0.375 µg/mL (≈ 1.08 µM)

COc1cccc2c1ccc1c3c(NCCCN(C)C)ncc(C)c3n(C)c21
Cytotoxicity [2]: 675 U
T/C x100 (P388 [7]): 130
Cytotoxicity [5]: 275 U
IC50 (P388 [6]): 0.75 µg/mL (≈ 1.99 µM)
Cytotoxicity (L1210 [8]): 290 U
Cytotoxicity (L1210 [9]): 375 U

CCN(CC)CCCNc1ncc(C)c2c1c1c3ccc(OC)cc3ccc1n2C
Cytotoxicity (L1210 [4]): 400 U
T/C x100 (P388 [7]): 143
Cytotoxicity [10]: 325 U
IC50 (P388 [6]): 0.75 µg/mL (≈ 1.85 µM)
Cytotoxicity [11]: 375 U
Cytotoxicity (L1210 [12]): 450 U

CCN(CC)CCCNc1ncc(C)c2c1c1ccc3c(O)cccc3c1n2C
Cytotoxicity [2]: 730 U
T/C x100 (P388 [3]): 160
Cytotoxicity [13]: 430 U
IC50 (P388 [6]): 0.05 µg/mL (≈ 0.128 µM)
Cytotoxicity (L1210 [14]): 450 U
Cytotoxicity (L1210 [9]): 500 U

CCN(CC)CCCNc1ncc(C)c2[nH]c3ccc4ccccc4c3c12
Cytotoxicity (L1210 [15]): 420 U
T/C x100 (P388 [7]): 149
Cytotoxicity [10]: 525 U
IC50 (P388 [6]): 0.18 µg/mL (≈ 0.499 µM)

CCN(CC)CCCNc1nccc2c(C)c3[nH]c4ccncc4c3cc12 [PAZELLIPTINE]
Change in weight (Mus musculus [16]): -1.5 g
Change in weight [17]: -0.5 g
Change in weight (Mus musculus [18]): -1.5 g
T/C (Mus musculus [19]): 45%
T/C [20]: 10%
T/C (Mus musculus [21]): 10%

CCN(CC)CCCNc1nccc2c(C)c3[nH]c4ccc(OC)cc4c3c(C)c12 [RETELLIPTINE]
T/C (Mus musculus [22]): 0%
T/C (Mus musculus [23]): 40%
Change in weight (Mus musculus [24]): -2.2 g
Change in weight (Mus musculus [25]): 1 g
Survivors (Mus musculus [26]): 3
T/C (Mus musculus [27]): 0%
Change in weight (Mus musculus [28]): -2.1 g
Change in weight (Mus musculus [29]): 0 g
Change in weight (Mus musculus [30]): -1.4 g
T/C (Mus musculus [31]): 4%
T/C (Mus musculus [32]): 26%
